Measurements taken from ChEMBL document CHEMBL1143391, “Design, synthesis, and evaluation of oxygen-containing macrocyclic peptidomimetics as inhibitors of HCV NS3 protease” (J Med Chem, 2009).

Key:
[1] = Selectivity for HCV NS3 protease over human neutrophil elastase
[2] = Binding affinity to HCV NS3 protease by spectrophotometry; parameters: species or system Hepacivirus hominis
Procedure, shortened: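 Continuous assay with NS4A-tethered single-chain NS3 serine protease, read out chromogenically. Affinity reported as Ki*.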

Hepatitis C virus = assay: Antiviral activity against HCV RNA replication in human hepatoma cells by replicon assay; type: functional, organism-based, Hepacivirus hominis

For C=CCNC(=O)C(=O)[C@@H]1CCCCCCCOC[C@H](NC(=O)N[C@H](CN(C)S(=O)(=O)CC)C(C)(C)C)C(=O)N2C[C@H]3[C@@H]([C@H]2C(=O)N1)C3(C)C, the Ratio [1] was 350 and the Ki [2] was 18 nM.
For CC(C)(C)NC(=O)N[C@H](C(=O)N1C[C@H]2[C@@H]([C@H]1C(=O)NC(CC1CCC1)C(=O)C(N)=O)C2(C)C)C(C)(C)C (some centres undefined) [BOCEPREVIR], the Ratio [1] was 2200, the EC90 (Hepatitis C virus; read-out: EC90) was 350 nM and the Ki [2] was 14 nM.
C=CCNC(=O)C(=O)[C@@H]1CCCCCCCOC[C@H](NC(=O)N[C@H](CN2CCCCC2=O)C(C)(C)C)C(=O)N2C[C@H]3[C@@H]([C@H]2C(=O)N1)C3(C)C gave a Ratio [1] of 160, an EC90 (Hepatitis C virus; read-out: EC90) of 160 nM and a Ki [2] of 21 nM.
Compound C=CCNC(=O)C(=O)[C@@H]1CCCCCCCOC[C@H](NC(=O)N[C@H](CN(C)S(=O)(=O)c2cccs2)C(C)(C)C)C(=O)N2C[C@H]3[C@@H]([C@H]2C(=O)N1)C3(C)C has a Ratio [1] of 100, an EC90 (Hepatitis C virus; read-out: EC90) of 150 nM and a Ki [2] of 14 nM.
With C=CCNC(=O)C(=O)[C@@H]1CCCCCCCOC[C@H](NC(=O)N[C@H](CN2CCC(C)(C)CC2=O)C(C)(C)C)C(=O)N2C[C@H]3[C@@H]([C@H]2C(=O)N1)C3(C)C the Ratio [1] was 140, the EC90 (Hepatitis C virus; read-out: EC90) was 100 nM and the Ki [2] was 21 nM.
Compound C=CCNC(=O)C(=O)[C@@H]1CCCCCCCOC[C@H](NC(=O)N[C@H](CN2C(=O)C3CCC(C3)C2=O)C(C)(C)C)C(=O)N2C[C@H]3[C@@H]([C@H]2C(=O)N1)C3(C)C has a Ratio [1] of 1500, an EC90 (Hepatitis C virus; read-out: EC90) of 30 nM and a Ki [2] of 3 nM.
In the case of C=CCNC(=O)C(=O)[C@@H]1CCCCCCCOC[C@H](NC(=O)OC(C)(C)C)C(=O)N2C[C@H]3[C@@H]([C@H]2C(=O)N1)C3(C)C, the Ki [2] is reported as 150 nM.
C=CCNC(=O)C(=O)[C@@H]1CCCCCCCOC[C@H](NC(=O)N[C@H](CN2C(=O)CC(C)(C)CC2=O)C(C)(C)C)C(=O)N2C[C@H]3[C@@H]([C@H]2C(=O)N1)C3(C)C showed a Ratio [1] of 300, an EC90 (Hepatitis C virus; read-out: EC90) of 50 nM and a Ki [2] of 7 nM.
C=CCNC(=O)C(=O)[C@@H]1CCCCCCCO[C@@H](C)[C@H](NC(=O)N[C@H](CN2C(=O)CC(C)(C)CC2=O)C(C)(C)C)C(=O)N2C[C@H]3[C@@H]([C@H]2C(=O)N1)C3(C)C showed a Ratio [1] of 1400, an EC90 (Hepatitis C virus) of 40 nM and a Ki [2] of 7 nM.
With C=CCNC(=O)C(=O)[C@@H]1CCCCCCCO[C@@H](C)[C@H](NC(=O)N[C@H](CN2C(=O)CN(C)CC2=O)C(C)(C)C)C(=O)N2C[C@H]3[C@@H]([C@H]2C(=O)N1)C3(C)C the Ratio [1] was 1100, the EC90 (Hepatitis C virus; read-out: EC90) was 60 nM and the Ki [2] was 6 nM.
In the case of C=CCNC(=O)C(=O)[C@@H]1CCCCCCCOC[C@H](NC=O)C(=O)N2C[C@H]3[C@@H]([C@H]2C(=O)N1)C3(C)C, the Ki [2] is reported as 400 nM.
With CC(C)(C)OC(=O)N[C@@H]1C(=O)N2C[C@H]3[C@@H]([C@H]2C(=O)N[C@H](C(=O)C(N)=O)CCCCCCCCCC1(C)C)C3(C)C the Ki [2] was 250 nM.
With C=CCNC(=O)C(=O)[C@@H]1CCCCCCCO[C@@H](C)[C@H](NC(=O)N[C@H](CN2CCC(C)(C)CC2=O)C(C)(C)C)C(=O)N2C[C@H]3[C@@H]([C@H]2C(=O)N1)C3(C)C the Ratio [1] was 1300, the EC90 (Hepatitis C virus; read-out: EC90) was 60 nM and the Ki [2] was 8 nM.
In the case of C=CCNC(=O)C(=O)[C@@H]1CCCCCCCOC[C@H](NC(=O)N[C@H](CN2C(=O)CN(C)CC2=O)C(C)(C)C)C(=O)N2C[C@H]3[C@@H]([C@H]2C(=O)N1)C3(C)C, the Ratio [1] is reported as 300, the EC90 (Hepatitis C virus; read-out: EC90) is reported as 80 nM and the Ki [2] is reported as 15 nM.
C=CCNC(=O)C(=O)[C@@H]1CCCCNC(=O)OCCC[C@H](NC(=O)OC(C)(C)C)C(=O)N2C[C@H]3[C@@H]([C@H]2C(=O)N1)C3(C)C showed a Ki [2] of 660 nM.
Compound C=CCNC(=O)C(=O)[C@@H]1CCCCCCCCC[C@H](NC(=O)OC(C)(C)C)C(=O)N2C[C@H]3[C@@H]([C@H]2C(=O)N1)C3(C)C has a Ki [2] of 36 nM.
For C=CCNC(=O)C(=O)[C@@H]1CCCCCCCO[C@@H](C)[C@H](NC(=O)N[C@H](CN2C(=O)C3CCC(C3)C2=O)C(C)(C)C)C(=O)N2C[C@H]3[C@@H]([C@H]2C(=O)N1)C3(C)C, the Ratio [1] was 2800, the EC90 (Hepatitis C virus; read-out: EC90) was 30 nM and the Ki [2] was 3 nM.
For C=CCNC(=O)C(=O)[C@@H]1CCCCCCCOC[C@H](NC(=O)N[C@H](C(=O)C2CC2)C2CCCCC2)C(=O)N2C[C@H]3[C@@H]([C@H]2C(=O)N1)C3(C)C, the Ratio [1] was 9 and the Ki [2] was 160 nM.
C=CCNC(=O)C(=O)[C@@H]1CCCCCCC(=O)CC[C@H](NC(=O)OC(C)(C)C)C(=O)N2C[C@H]3[C@@H]([C@H]2C(=O)N1)C3(C)C gave a Ki [2] of 320 nM.
With CC(C)(C)OC(=O)N[C@H]1CS(=O)(=O)CCCCCCC[C@@H](C(=O)C(=O)NC2CC2)NC(=O)[C@@H]2[C@@H]3[C@H](CN2C1=O)C3(C)C the Ki [2] was 670 nM.
